High-throughput results as filed in PubChem.
Rows were chosen to be rich in hits. Some 3.1% of all compounds tested hit in one or more screens of this group.
HKDC1 inhibitor: HKDC1 hexokinase inhibitors, primary screen, biochemical, fluorescence, uHTS | Q2TB90 | recombinant HKDC1, G6PDH/diaphorase resazurin coupled fluorescence | inhibition, % at 20 µM | actives 0.16% (n = 340,000);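 active = inhibition above about 35% when tested at 20 µM, limit read from the data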;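 also: plate controls were DMSO wells with enzyme for no effect and DMSO wells lacking enzyme for full effect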
Target sequence (Q2TB90 whole entry, looked up): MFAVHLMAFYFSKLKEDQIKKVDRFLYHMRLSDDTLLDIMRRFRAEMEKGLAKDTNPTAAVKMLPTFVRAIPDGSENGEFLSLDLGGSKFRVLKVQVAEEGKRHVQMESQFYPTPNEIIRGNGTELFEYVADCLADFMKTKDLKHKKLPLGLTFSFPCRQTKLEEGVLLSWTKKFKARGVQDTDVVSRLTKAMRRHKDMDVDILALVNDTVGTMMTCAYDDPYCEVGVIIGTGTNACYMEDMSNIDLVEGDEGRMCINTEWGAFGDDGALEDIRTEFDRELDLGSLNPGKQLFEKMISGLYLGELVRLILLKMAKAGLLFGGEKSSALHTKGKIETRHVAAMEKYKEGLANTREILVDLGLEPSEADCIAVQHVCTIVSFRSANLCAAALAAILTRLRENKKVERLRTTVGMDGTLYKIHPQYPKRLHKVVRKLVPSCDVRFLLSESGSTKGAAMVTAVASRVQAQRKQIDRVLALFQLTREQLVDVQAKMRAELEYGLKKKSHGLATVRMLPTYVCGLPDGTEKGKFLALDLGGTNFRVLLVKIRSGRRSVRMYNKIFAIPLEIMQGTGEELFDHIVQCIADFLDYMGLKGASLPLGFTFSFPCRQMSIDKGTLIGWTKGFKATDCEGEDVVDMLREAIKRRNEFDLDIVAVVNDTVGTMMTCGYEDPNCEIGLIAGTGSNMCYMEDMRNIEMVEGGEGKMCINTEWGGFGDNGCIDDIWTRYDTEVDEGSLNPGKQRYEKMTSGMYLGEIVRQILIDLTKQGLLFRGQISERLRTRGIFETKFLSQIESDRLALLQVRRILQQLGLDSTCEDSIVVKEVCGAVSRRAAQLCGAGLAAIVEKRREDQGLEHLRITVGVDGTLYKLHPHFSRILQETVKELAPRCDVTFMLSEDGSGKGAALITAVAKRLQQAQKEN
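test system = in-house recombinant HK5 (HKDC1) enzyme | amount = HKDC1 at 5 µg/mL | control set = DMSO-enzyme wells negative, buffer-substituted wells positive | compound = one dose of 20 µM, 1% DMSO | schedule = reaction time 90 min, room temperature, protected from light | technique = resorufin fluorescence at 613 nm | reagent = glucose with 1 mM ATP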
HSF1 inhib: HSF1 inhibitors in luciferase reporter cells, primary screen, cell-based, NIH3T3, luminescence | actives 0.77% (n = 300,000) | NIH3T3-HGL HSE-luciferase, MG132-induced, luminescence 8 h; hits give low values | AID 2098, 2009 | activity change, negative = inhibition, % at 7.5 µM (by protocol);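 active = more than half of replicate wells show activity change below -50%, luminescence cut by over half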;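 also: luciferase reports HSF-1 transcriptional activity via heat shock element; 0% = median of DMSO wells and -100% = zero luminescence signal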
HSP90 refold inh: HSP90 inhibitors, primary screen, cell lysate, luminescence. Heat shock protein HSP 90 (rabbit reticulocyte lysate; luciferase refolding). Rabbit reticulocyte lysate, luciferase refolding luminescence, 3 h. inhibition, % at 5.6 µM. actives 0.91% (n = 290,000). AID 1789, 2009;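 active = inhibition above the screen-wide mean plus 3 SD, computed separately per campaign, cut at about 16% in these data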;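 also: 0% = DMSO wells and 100% = 60 µM geldanamycin wells; inhibitors lower the luminescence because luciferase stays unfolded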
HSF1 activator: HSF-1 activators, primary screen, NIH3T3-HGL cells, MG132 stress, luminescence, single point | AID 504408, 2011 | NIH3T3-HGL HSF-1 luciferase reporter, 8 h; 100% = twice DMSO control signal | activation, % at 9 µM | actives 1.7% (n = 300,000);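 active = mean replicate activation of at least 50% with a set share of replicates each reaching 50%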;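 also: 0% = median of the neutral control wells and 100% = twice that signal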
TbHK1 inh: Trypanosoma brucei hexokinase 1 inhibitors, primary screen, biochemical, G6PDH-coupled NADH absorbance, MLSCN library; recombinant TbHK1, G6PDH-coupled NADH A340; inhibition, % at 10 µM; actives 0.11% (n = 220,000); AID 1430, 2008;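 active = inhibition of 50% or more in the single-dose primary screen; inactive = inhibition below 50%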
Hsp70 activator: Hsp70 transcriptional activators, primary screen, cell-based, HeLa, Hsp70 promoter luciferase, luminescence, 10 µM | HeLa Hsp70 promoter luciferase reporter; scaled: vehicle 0, proteasome-inhibitor control 100% | activation, % at 10 µM | actives 0.04% (n = 200,000) | AID 1203, 2008;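 active = activation above the mean across all tested compounds plus 3 SD, cutoff set per campaign, cut at about 5.5% in these data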;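 also: 100% = MG132 at 30 µM as the positive control and 0% = DMSO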
Starred values were filed as active, the others as inactive; ? = inconclusive; . = no result shown.

SMILES | HKDC1 inhibitor | HSF1 inhib | HSP90 refold inh | HSF1 activator | TbHK1 inh | Hsp70 activator
Cc1ccc(-n2sc3ccccc3c2=O)cc1 | 15 | 6 | -2 | 39 | 66* | 0
COc1ccc(O)c(/C=N/Nc2nc3ccccc3[nH]2)c1 | -14 | 179 | 6 | 236* | -34 | 0
Cc1cccc(NC(=O)COc2ccc3c(c2)CCC3)n1 | -4 | . | . | . | . | .
Fc1ccc(CSc2nc3ccccc3[nH]2)cc1 | -8 | 28 | 1 | 61* | -2 | 0
O=C(COC(=O)/C=C/c1ccc(F)cc1)NC1CCCCCC1 | 0 | . | . | . | . | .
CCOc1ccc(NC(=S)N(Cc2ccc(Cl)cc2)Cc2ccco2)cc1 | -6 | 121 | 5 | 176* | 3 | 0
O=C1C=CC(=O)N1N(c1ccccc1)c1ccccc1 | -1 | 57 | 2 | 69* | 11 | 0
Nn1cnnc1N/N=C/c1ccccc1C(F)(F)F | -2 | 29 | 4 | ? | . | .
COc1cccc(C(=O)NC2CCCC2)c1 | 9 | 25 | -4 | 70* | 5 | 0
Nc1ccccc1N=Cc1ccc(-c2cccc(Cl)c2)o1 | -2 | 26 | 0 | 55* | -1 | 0
CC1(C)CC(=O)C=C(Nc2ccc(Br)cc2F)C1 | 4 | -64* | 1 | -70 | . | .
CCn1c(CNC(C)=O)nnc1SCC(=O)c1ccc(Br)cc1 | -5 | 70 | -2 | 82* | -2 | 0
CC(=O)c1cccc(N(CC(=O)NC2CCCCC2)C(=O)CCC(=O)Nc2nc(C)cs2)c1 | -5 | -2 | -3 | 16 | . | .
CSc1ccccc1NC(=O)c1ccc(N2CC3CC(C2)c2cccc(=O)n2C3)c(NC(=O)c2cccnc2)c1 (configuration not stated) | -4 | 6 | -4 | 0 | . | .
COc1ccccc1OCc1nnc(SCCN2CCOCC2)o1 | 8 | 21 | 1 | 58* | 1 | 0
CC(=O)N1CCN(C(C)=O)c2ccccc21 | -5 | . | . | . | . | .
CC(=O)N1CCOc2ccc(S(=O)(=O)NCCc3ccc(Cl)cc3)cc21 | 0 | 0 | -6 | -6 | . | .
Cn1c(/C=C/c2ccc([N+](=O)[O-])o2)nc2ccccc2c1=O | 3 | 44 | 1 | 62* | -15 | 0
CC(=O)N(Cc1ccccc1)C1CC(=O)N(Cc2ccccc2)C1=O (configuration not stated) | 2 | . | . | . | . | .
CCOC(=O)N=Nc1c2ccccc2c2nc3no[nH]c3nc12 | 33 | -95* | 6 | -95 | -20 | 0
CCCCC[C@@H](/C=C/C1C(=O)C=C[C@H]1C/C=C\CCCC(=O)O)OC(C)=O (some centres not stated) | 1 | . | . | . | . | .
O=C1C(C=Nc2ccccc2)=C(O)c2ccccc21 | 5 | 17 | 17* | 54* | -26 | 0
O=C(CCN1CCOCC1)N1CCCC(Nc2cccc(F)c2)C1 (configuration not stated) | 1 | -4 | -5 | 16 | . | .
Cc1ccc(C(=O)Nc2nc(-c3ccccn3)cs2)s1 | -1 | . | . | . | . | .
COc1ccc(/C=C/C(=O)C23CC4CC(CC(C4)C2)C3)cc1CN1CCOCC1 | -5 | 64 | 1 | 122* | -20 | 0
SMILES | HKDC1 inhibitor | HSF1 inhib | HSP90 refold inh | HSF1 activator | TbHK1 inh | Hsp70 activator
COc1ccc(NC(=S)N/N=C/c2ccc(F)cc2)cc1OC | -7 | 48 | 3 | 55* | -11 | 0
CCc1ccc(C)[n+](CC(=O)c2cccs2)c1 | 0 | -14 | 1 | -11 | . | .
O=c1cc(-c2ccccc2)oc2ccc(Cl)cc12 | 3 | . | . | . | . | .
O=C(O)c1ccc(S(=O)(=O)N2CCC(n3nnc4cc(C(F)(F)F)ccc43)CC2)cc1 | -3 | -1 | -3 | 4 | . | .
COC(=O)c1cnc(SCc2ccc(Cl)cc2)n1C | 4 | 52 | -2 | 69* | 3 | 0
COc1cccc(C(=O)Nc2ccc(C3CC3(Cl)Cl)cc2)c1 (configuration not stated) | -2 | 61 | -2 | 103* | 4 | 1
Cc1nc2ccccc2cc1OCc1ccccc1 | -3 | 14 | 4 | 11 | -9 | 0
CCOc1cc(/C=C2/SC(=S)N(CC3CCCO3)C2=O)ccc1O (configuration not stated) | -5 | 28 | 2 | 73* | -1 | 0
COCCN(CCOC)c1nc(-c2ccc(C)cc2)nc2ccccc12 | -4 | 106 | 1 | 193* | . | .
CNc1c2cccc(C)c2nc2c(C(=O)NCCN(C)C)cccc12 | 7 | . | . | . | . | .
CCOC(=O)CN1CCC(c2cc(-c3ccc(Cl)cc3)n[nH]2)CC1 | 2 | 9 | -2 | 52* | . | .
COc1cccc(NC(=O)NCc2ccccc2F)c1 | -10 | 11 | 0 | 21 | 2 | 0
COc1ccc(OC)c(Cc2nnc(CCC(=O)NC3CCCCC3)o2)c1 | -1 | 9 | -1 | 13 | -1 | 0
CN1C(=O)/C(=C\c2ccccc2F)Sc2ccc(C(=O)NC3CCN(Cc4ccccc4)CC3)cc21 | -2 | 2 | -2 | 8 | . | .
COc1cc(OC)cc(C(=O)Oc2ccc(/C=N/Nc3nc4ccccc4s3)cc2OC)c1 | 18 | 40 | 7 | 82* | -29 | 0
O=C(CCl)c1ccc2c(c1)CCN2C(=O)C1CC1 | . | 1 | 4 | 5 | -14 | 0
COc1ccc(/C=N/NC(=O)OC(C)(C)C)cc1OC | 14 | -2 | -1 | 3 | -4 | 0
Nc1ccc2oc3ccccc3c2c1 | 4 | -22 | 16* | -9 | -6 | 0
O=C(CN1CCN(c2ccccc2)CC1)NCc1ccc(F)cc1 | -1 | -56* | -1 | -62 | . | .
